Among the data in BindingDB's records for doi:10.1021/jm049010r (University of Florida, 2005) are EC50 values, retold here.

The test has as its target Melanocortin receptor 4 (Mus musculus, UniProt P56450). Description: Effective concentration for mouse Melanocortin-4 receptor. The procedure, abridged:
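HEK-293 cells stably expressing mouse melanocortin receptors (G418-selected) were transiently transfected with a CRE/β-galactosidase reporter. Lysates were incubated with ONPG at 37° and read at OD405. Signals were normalized to relative protein (OD595) and to forskolin response. EC50 came from nonlinear least-squares fits of duplicate experiments in quadruplet or more.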

The term EC50 denotes the concentration that produces a half-maximal response. A low value points to an effect from little substance.

Sequence of Melanocortin receptor 4 (P56450 whole entry): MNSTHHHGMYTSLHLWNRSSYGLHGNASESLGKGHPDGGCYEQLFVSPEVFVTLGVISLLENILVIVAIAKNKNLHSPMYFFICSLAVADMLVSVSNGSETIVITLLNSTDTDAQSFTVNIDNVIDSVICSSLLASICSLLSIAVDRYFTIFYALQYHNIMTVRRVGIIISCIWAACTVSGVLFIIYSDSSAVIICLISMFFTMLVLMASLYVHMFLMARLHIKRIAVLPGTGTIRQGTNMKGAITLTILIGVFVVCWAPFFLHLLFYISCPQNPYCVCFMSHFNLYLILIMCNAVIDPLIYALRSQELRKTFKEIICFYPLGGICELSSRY

Regarding `C[C@@H]1NC(=O)[C@H](CC(N)=O)NC(=O)[C@H](Cc2c[nH]c3ccccc23)NC(=O)[C@H](CCCNC(=N)N)NC(=O)[C@@H](Cc2cccc3ccccc23)NC(=O)[C@H](Cc2cnc[nH]2)NC(=O)[C@@H](NC(=O)[C@@H](N)Cc2ccc(O)cc2)CC(=O)N([C@@H](Cc2ccc(O)cc2)C(N)=O)C(C)(C(=O)O)NC(=O)[C@H](Cc2ccccc2)NC1=O` (some centres not stated), a half-maximal effect (EC50) was put at 0.57 nM. This lies in the sub-nanomolar range.

With `C[C@@H]1NC(=O)[C@H](CC(N)=O)NC(=O)[C@H](Cc2c[nH]c3ccccc23)NC(=O)[C@H](CCCNC(=N)N)NC(=O)[C@@H](Cc2ccc(-c3ccccc3)cc2)NC(=O)[C@H](Cc2cnc[nH]2)NC(=O)[C@@H](NC(=O)[C@@H](N)Cc2ccc(O)cc2)CC(=O)N([C@@H](Cc2ccc(O)cc2)C(N)=O)C(C)(C(=O)O)NC(=O)[C@H](Cc2ccccc2)NC1=O` (some centres not stated), a half-maximal response (EC50) required 0.57 nM.
